# Measurements from different studies.
# Protocols differ between the studies behind these lines.
# Target: Ephrin type-A receptor 8 (EPHA8, Homo sapiens, UniProt P29322)
# Sequence (P29322 28-1005, as in one of the studies): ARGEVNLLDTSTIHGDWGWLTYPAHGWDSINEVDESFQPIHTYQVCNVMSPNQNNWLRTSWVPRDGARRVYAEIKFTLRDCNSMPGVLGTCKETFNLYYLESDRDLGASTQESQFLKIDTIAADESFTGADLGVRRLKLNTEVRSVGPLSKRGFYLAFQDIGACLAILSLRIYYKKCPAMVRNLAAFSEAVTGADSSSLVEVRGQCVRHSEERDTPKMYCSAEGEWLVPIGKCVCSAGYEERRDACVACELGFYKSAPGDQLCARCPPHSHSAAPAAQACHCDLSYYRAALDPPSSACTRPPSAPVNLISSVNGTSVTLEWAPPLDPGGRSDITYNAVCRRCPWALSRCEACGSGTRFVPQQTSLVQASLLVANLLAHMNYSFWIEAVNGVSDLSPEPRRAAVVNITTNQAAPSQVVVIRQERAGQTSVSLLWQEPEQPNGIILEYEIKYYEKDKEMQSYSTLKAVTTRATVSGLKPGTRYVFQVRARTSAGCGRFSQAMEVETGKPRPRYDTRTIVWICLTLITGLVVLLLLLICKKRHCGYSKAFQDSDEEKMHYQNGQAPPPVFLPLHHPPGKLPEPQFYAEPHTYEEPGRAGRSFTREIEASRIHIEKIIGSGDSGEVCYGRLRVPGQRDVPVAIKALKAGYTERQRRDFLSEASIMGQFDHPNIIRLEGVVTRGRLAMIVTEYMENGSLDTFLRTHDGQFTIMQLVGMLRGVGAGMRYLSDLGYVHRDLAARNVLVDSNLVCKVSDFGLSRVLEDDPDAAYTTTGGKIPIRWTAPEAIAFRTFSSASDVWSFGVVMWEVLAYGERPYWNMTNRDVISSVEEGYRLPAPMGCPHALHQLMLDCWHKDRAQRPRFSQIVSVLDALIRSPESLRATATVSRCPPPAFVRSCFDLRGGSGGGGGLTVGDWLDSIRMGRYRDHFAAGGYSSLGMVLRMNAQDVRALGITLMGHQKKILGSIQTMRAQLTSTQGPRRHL
SMILES,assay,setting,endpoint,value
Cn1cc(-c2cccc(N3CCc4c(sc5c4CC(C)(C)C5)C3=O)c2CO)cc(Nc2ccncn2)c1=O,"enzyme activity, inhibitor",1 µM,inhibition,1%
COc1ncccc1-c1cnn2ccc(N3CCN(C(=O)OC(C)C)CC3)nc12,"binding, competition with immobilised ligand",1 µM,remaining binding,100%
O=c1[nH]c2ccccc2n1C1CCN(Cc2ccc(-c3[nH]c4cc5ncnc5cc4nc3-c3ccccc3)cc2)CC1,cell-free assay,0.5 µM,remaining signal,106%
COc1cc(Nc2ncc(F)c(Nc3ccc4c(n3)NC(=O)C(C)(C)O4)n2)cc(OC)c1OC,"binding, competition with immobilised ligand",10 µM,inhibition,58%
COc1cc(Cl)c(C(=O)N[C@@H](CN[C@H]2CC[C@@H](N)CC2)Cc2ccc(C#N)cc2)cc1-c1ccc(CN[C@H](C)c2ccc(C)cc2)o1,"enzyme activity, inhibitor",1 µM,remaining activity,107%
Cn1cncc1[C@](O)(COc1ccc(C#N)cc1-c1ccc(OC(F)(F)F)cc1)c1ccc(C#N)cc1,"cell-free assay, competition with immobilised ligand",1 µM,remaining binding,72%
Nc1ncc(-c2nc(N3CCOCC3)nc(N3CCOCC3)n2)c(C(F)F)n1,"cell-free assay, competition with immobilised ligand",10 µM,remaining binding,100%
N#CC1(c2ccccn2)CCN(Cc2cc(C(=O)O)c(=O)n3ccccc23)CC1,"cell-free assay, competition with immobilised ligand",1 µM,remaining binding,100%
Cn1cc(-c2cc(F)cc(N3CCn4c(cc5c4CCCC5)C3=O)c2CO)cc(Nc2ccc(N3CCN(C4COC4)CC3)cn2)c1=O,"enzyme activity, inhibitor",0.1 µM,inhibition,8%
CC(C)(C)c1cc(C=C(C#N)C#N)cc(Br)c1O,"enzyme activity, inhibitor",0.5 µM,remaining activity,100%
Cc1nn(C)cc1-c1nc2c(N3CCN(Cc4ccc(Cl)cc4)CC3)c(Cl)cnc2[nH]1,"binding, competition with immobilised ligand",1 µM,remaining binding,100%
